For experiment [1], the system named is MDA-MB-231. The experiment is described as follows: Cytotoxicity against human MDA-MB-231 cells at >= 150 uM. The experiment is classed as functional, cell-based.
Experiment [2] concerns MDA-MB-231. Briefly: Increase in sialic acid production in human MDA-MB-231 cells by periodate-resorcinal assay. The experiment is classed as functional, cell-based. An outline of the steps: (§1)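 Periodate-resorcinol assay for total sialic acid, adapted to small volumes. Treated cells were trypsinized, washed and resuspended in PBS, Coulter-counted, and lysed by three freeze-thaw cycles. Readings taken within five minutes. Molecules per cell calculated from the harvested cell number and a sialic acid standard curve run alongside. SEM, n ≥ 3.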

The subject of experiment [3] is MDA-MB-231. Briefly: Suppression of MUC1 transcription in human MDA-MB-231 cells by qRT-PCR. Type of experiment: functional, cell-based. Put shortly:
(§2)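 MDA-MB-231 RNA extracted with Trizol, DNase-treated and column-purified. qRT-PCR with Ct values in quadruplicate; relative expression by 2^-ΔΔCt from average Ct. Amplicons verified by agarose gel electrophoresis.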
In general terms: Real-time PCR tracks product formation cycle by cycle.

Experiment [4] deals with MDA-MB-231. The experiment is described as follows: Increase in human MDA-MB-231 cells invasion at 30 mM. The experiment is classed as functional, cell-based.
The subject of experiment [5] is MDA-MB-231. Briefly: Increase in intracellular sialic acid production in human MDA-MB-231 cells at 50 mM. Type of experiment: functional, cell-based.
Experiment [6] deals with MDA-MB-231. The experiment is described as follows: Increase in human MDA-MB-231 cells invasion at 10 mM. The experiment is classed as functional, cell-based.
Experiment [7] has as its target T1, Histone deacetylase (Homo sapiens) (UniProt Q13547+O15379+Q9UBN7+Q92769+Q9UQL6+Q8WUI4+Q9BY41+Q96DB2+P56524+Q9UKV0+Q969S8). Briefly: Inhibition of HDAC in human MDA-MB-231 cells assessed as increase in histone H3 acetylation after 2 days by densitometry.
The subject of experiment [8] is MDA-MB-231. The experiment is described as follows: Induction of salic acid production in human MDA-MB-231 cells by periodate-resorcinal assay. Type of experiment: functional, cell-based. Put shortly:
as §1

Experiment [9] concerns MDA-MB-231. The experiment is described as follows: Suppression of CXCR4 mRNA in human MDA-MB-231 cells after 3 days by qRT-PCR. The experiment is classed as functional, cell-based. Put shortly:
(§3)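 Cells exposed 3 days to compound. RNA extracted with Trizol, DNase-treated and column-purified. qRT-PCR with Ct measured in quadruplicate; relative expression by the 2^-ΔΔCt method. Products checked on agarose gel. SEM of independent experiments done in triplicate.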

Experiment [10] relates to MDA-MB-231. The experiment is described as follows: Decrease in MUC1 mRNA transcription in human MDA-MB-231 cells by qRT-PCR. Type of experiment: functional, cell-based. Put shortly: as §2
In experiment [11] the test system is MDA-MB-231. The experiment is described as follows: Inhibition of NF-kappaB transcriptional activity in human MDA-MB-231 cells at 125 uM by luciferase reporter gene assay. Type of experiment: cell-based. Also on record: scale not given: the % may be the effect or the level left. An outline of the steps: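 MDA-MB-231 cells electroporated with an NF-κB luciferase reporter plus an equal mass of SV-promoter β-galactosidase plasmid. Replated after 24 h recovery and treated with compound. NF-κB transactivation taken as the luciferase to β-galactosidase activity ratio. SEM of independent experiments in triplicate.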
(Reporter assays use an easily measured gene product as a stand-in for the process of interest.)

Experiment [12] relates to MDA-MB-231. Briefly: Decrease in MMP9 gelatinase activity in human MDA-MB-231 cells after 3 days by Zymogram assay. The experiment is classed as functional, cell-based.
The subject of experiment [13] is MDA-MB-231. The experiment is described as follows: Inhibition of human MDA-MB-231 cells invasion at 150 uM after 2 days by Boyden chamber assay. The experiment is classed as functional, cell-based. An outline of the steps:
(§4)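 Cells pretreated 2 or 3 days with compound (final EtOH 0.4% v/v), then trypsinized and resuspended in serum-free RPMI-1640. 50000 viable cells per chamber (equal loading confirmed by WST-8) in modified Boyden chambers. Migration measured through 8.0 µm pores toward a serum gradient; invasion through a Matrigel layer. After 24 h at 37 °C, cells were stained with Diff-Quik and counted. Viability rechecked by WST-8 at 24 h. SEM of technical replicates (n = 6 or 3); double-sided t test.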

For experiment [14], the target named is T1, Histone deacetylase (Homo sapiens). Briefly: Inhibition of HDAC in human MDA-MB-231 cells assessed as decrease in MUC1 mRNA expression qRT-PCR. Type of experiment: cell-based.
For experiment [15], the system named is MDA-MB-231. Briefly: Inhibition of human MDA-MB-231 cells invasion at 50 uM after 2 days by Boyden chamber assay. The experiment is classed as functional, cell-based. Put shortly:
as §4

Experiment [16] concerns MDA-MB-231. The experiment is described as follows: Growth inhibition of human MDA-MB-231 cells assessed as rounded-up morphology after 3 days by phase contrast micrograph.
Another experiment deals with HEK293. The experiment is described as follows: Inhibition of NF-kappaB transcriptional activity in human HEK AD293 cells at 125 uM by luciferase reporter gene assay. Type of experiment: cell-based. On the set-up: scale not given: the % may be the effect or the level left. An outline of the steps: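 HEK AD293 cells (DMEM, 10% FBS) lipofected with an NF-κB consensus luciferase reporter plus an equal mass of SV-promoter β-galactosidase plasmid. Replated after 24 h recovery and treated with compound. Luciferase read by chemiluminescence and β-galactosidase colorimetrically; activity expressed as their ratio. SEM of independent experiments in triplicate.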

In experiment [17] the test system is MDA-MB-231. Briefly: Effect on proteosomal activity of human MDA-MB-231 cells measured after 3 days in absence of epoxomicin. The experiment is classed as functional, cell-based. An outline of the steps:
(§5)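 Viable MDA-MB-231 cells (100000 in 100 µL RPMI) incubated with a succinyl luminogenic proteasome substrate; activity expressed as luminescence normalized to untreated controls. Analogue exposure 3 days; epoxomicin control exposure 6 h. SEM of independent experiments in triplicate.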

Experiment [18] deals with T1, Histone deacetylase (Homo sapiens). The experiment is described as follows: Inhibition of HDAC in human MDA-MB-231 cells assessed as increase in p21 mRNA level by qRT-PCR. The experiment is classed as cell-based.
The subject of experiment [19] is MDA-MB-231. The experiment is described as follows: Inhibition of proteosomal activity of human MDA-MB-231 cells measured after 6 hrs in presence of epoxomicin. Type of experiment: functional, cell-based. Put shortly: as §5
For experiment [20], the system named is MDA-MB-231. Briefly: Inhibition of human MDA-MB-231 cells migration at 50 uM after 3 days by Boyden chamber assay. The experiment is classed as functional, cell-based. Put shortly:
as §4

Experiment [21] has as its system MDA-MB-231. Briefly: Suppression of pro-MMP9 mRNA level in human MDA-MB-231 cells after 3 days by qRT-PCR. Type of experiment: functional, cell-based. An outline of the steps:
as §3

For experiment [22], the system named is MDA-MB-231. The experiment is described as follows: Reduction of endogenous NFKB1 (p105) mRNA level in human MDA-MB-231 cells. Type of experiment: functional, cell-based.
For experiment [23], the system named is MDA-MB-231. The experiment is described as follows: Antiproliferative activity against human MDA-MB-231 cells by Coulter counting analysis. Type of experiment: functional, cell-based. Put shortly: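 MDA-MB-231 cells grown in RPMI-1640 with 10% FBS and plated at 27000 cells/cm² with compound added at plating from EtOH stock (final EtOH 0.4% v/v). Incubated 3 days at 37 °C, 5% CO₂. Viable cells trypsinized and counted on a Coulter counter. SEM, n ≥ 3.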

The subject of experiment [24] is MDA-MB-231. The experiment is described as follows: Inhibition of human MDA-MB-231 cells invasion at 50 uM after 3 days by Boyden chamber assay. Type of experiment: functional, cell-based. An outline of the steps: as §4
For the next experiment, the system named is HEK AD293 (Homo sapiens). Briefly: Inhibition of NF-kappaB transcriptional activity in human HEK AD293 cells by luciferase reporter gene assay.
Experiment [25] concerns MDA-MB-231. Briefly: Enhancement of NFkappaB1 level in human MDA-MB-231 cells by qRT-PCR. Type of experiment: functional, cell-based. An outline of the steps: as §2
In experiment [26] the test system is MDA-MB-231. The experiment is described as follows: Downregulation of CXCR4 in human MDA-MB-231 cells by qRT-PCR. Type of experiment: functional, cell-based.
In experiment [27] the test system is MDA-MB-231. The experiment is described as follows: Growth inhibition of human MDA-MB-231 cells after 15 days. The experiment is classed as functional, cell-based. Put shortly: (§6)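 Proliferation followed over time up to 15 days in MDA-MB-231 cells (RPMI-1640, 10% FBS, 37 °C, 5% CO₂). Compound added at plating from EtOH stock, final EtOH 0.4% v/v. Data averaged from triplicate experiments.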

The test system of experiment [28] is MDA-MB-231. The experiment is described as follows: Growth inhibition of human MDA-MB-231 cells after 3 to 5 days. Type of experiment: functional, cell-based. An outline of the steps:
as §6

Experiment [29] concerns MDA-MB-231. Briefly: Increase in MUC1 mRNA transcription in human MDA-MB-231 cells by qRT-PCR. The experiment is classed as functional, cell-based. Put shortly:
as §2

Experiment [30] concerns MDA-MB-231. Briefly: Inhibition of human MDA-MB-231 cells invasion at 50 uM by Boyden chamber assay. The experiment is classed as functional, cell-based.
The subject of experiment [31] is MDA-MB-231. Briefly: Inhibition of human MDA-MB-231 cells migration at 50 uM by Boyden chamber assay. Type of experiment: functional, cell-based.

SMILES strings stand for the structures. Activity calls are given as the source filed them. No cut-off for these calls is given here.

As to `CCCC(=O)OC[C@H]1OC(O)[C@@H](NC(C)=O)[C@@H](OC(=O)CCC)[C@@H]1OC(=O)CCC` (stereo partly specified), the result in the experiment with MDA-MB-231 [1], in the experiment with MDA-MB-231 [2] and with MDA-MB-231 [3] was Active.
For `CC(=O)N[C@H](C=O)[C@@H](O)[C@H](O)[C@H](O)CO`, the outcome with MDA-MB-231 [4] was inactive. In addition, the outcome in the experiment with MDA-MB-231 [5] and in the experiment on MDA-MB-231 [6] was Active.
As to `CCCC(=O)OC[C@H]1OC(OC(=O)CCC)[C@@H](NC(C)=O)[C@@H](OC(=O)CCC)[C@@H]1OC(=O)CCC` (stereo partly specified), the result (in [7]; with MDA-MB-231 [9]; in the experiment on MDA-MB-231 [10]; in the experiment with MDA-MB-231 [13]; in experiment [14]; in the experiment with MDA-MB-231 [15]) was Active. The outcome (with MDA-MB-231 [16]; in experiment [18]; in the experiment with MDA-MB-231 [19]; in the experiment with MDA-MB-231 [20]; in the experiment with MDA-MB-231 [22]; with MDA-MB-231 [23]) was Active. Besides, the result in the experiment with MDA-MB-231 [24] was Active. The Activity entry in the experiment on MDA-MB-231 [8] was “Dose-dependent effect”; in the experiment with MDA-MB-231 [11], 75%; in the experiment on MDA-MB-231 [12], “Dose-dependent effect”; in the experiment on HEK293, 75%. For the same molecule, the result with MDA-MB-231 [17] and with MDA-MB-231 [21] was inactive.
Regarding `CCCC(=O)OC1O[C@H](CO)[C@@H](OC(=O)CCC)[C@H](OC(=O)CCC)[C@@H]1NC(C)=O` (stereo partly specified), the outcome in the experiment on MDA-MB-231 [2] was Active. Besides, in the experiment on HEK AD293 (Homo sapiens), the outcome was inactive.
For the molecule `CCCC(=O)OC[C@@H](OC(=O)CCC)[C@@H](OC(=O)CCC)[C@@H]1OC(OC(=O)CCC)(C(=O)OC)C[C@H](OC(=O)CCC)[C@@H]1NC(C)=O` (stereo partly specified), the result with MDA-MB-231 [25], with MDA-MB-231 [26], with MDA-MB-231 [28] and with MDA-MB-231 [29] was Active. Besides, the result in the experiment on MDA-MB-231 [27] was inactive.
With `CCCC(=O)OC[C@H]1OC(OC(=O)CCC)[C@@H](OC(=O)CCC)[C@@H](OC(=O)CCC)[C@@H]1OC(=O)CCC` (stereo partly specified), the result (in [7]; with MDA-MB-231 [9]; in experiment [18]; in the experiment on MDA-MB-231 [19]; in the experiment with MDA-MB-231 [21]; in the experiment with MDA-MB-231 [23]) was Active. For the same molecule, the result (in the experiment on MDA-MB-231 [8]; in the experiment on MDA-MB-231 [30]; in experiment [14]; in the experiment on MDA-MB-231 [31]; in the experiment on MDA-MB-231 [17]; with MDA-MB-231 [22]) was inactive.
On to `CCCC(=O)O`, for which the result in experiment [7] and in experiment [18] was Active.

These data come from ChEMBL document CHEMBL1151731, “Targeting pro-invasive oncogenes with short chain fatty acid-hexosamine analogues inhibits the mobility of metastatic MDA-MB-231 breast cancer cells” (J Med Chem, 2008).
